# Reference: publication PMC11068032 (Journal of medicinal chemistry, 2023)
# What was measured:
# [1] = system: AR protein level in T98G cells; experiment: AR downregulation in T98G cells by Western blotting; type: cell-based, human; details: for AR downregulation activity at 50 nM / AR downregulation activity at 100 nM: 12 h; for AR protein level: 25, 50, and 100 nM
# Outline: (§1)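 Cells in 6-well plates treated with test compound or DMSO (T98G screens at 100 or 50 nM for 12 h). Lysed in RIPA with protease inhibitors (10 min on ice), spun at 10,000g for 10 min, protein by BCA. 50 µg resolved on 10% SDS-PAGE, transferred to PVDF, blocked 2 h in 5% milk/TBS-T. Anti-AR or anti-AR-V7 primary overnight at 4 °C, secondary 60 min at RT, chemiluminescence. Band gray values quantified.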
# [2] = system: U87 xenograft tumor; experiment: U87 xenograft tumor model in nude mice; type: in vivo; details: for nude mice body weight / tumor size / tumor weight: 20 mg/kg IP every other day; for nude mice body weight / tumor size: 2 weeks; for tumor size / tumor weight / AR protein level in tumors: vs control; for tumor weight: end of experiment; for AR protein level in tumors: 20 mg/kg IP, Western blotting of tumor lysates
# Outline: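 Nude mice (5–6 weeks) received U87 cells (5 × 10^6 in PBS) subcutaneously into both flanks; n = 4/group, 8 tumors/group. At about 50 mm3, mice got vehicle (DMSO) or test compound 20 mg/kg in PBS IP three times weekly for 14 days. Calipers three times weekly, V = 2/3 d1 × d2², body weight recorded. At end: CO2 euthanasia, tumors weighed, two tumors per mouse pooled and homogenized in RIPA for AR blotting.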
# [3] = system: AR-V7 in T98G cells; experiment: Mutated AR; type: cell-based, human; details: Western blotting
# Outline: as §1
# [4] = system: AR in T98G cells; experiment: AR immunofluorescence assay in T98G cells; type: cell-based, human; details: 50 nM, 12 h, compared to the control
# Outline: (§2)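 Cells were grown on coverslips for 24 h, then given test compound at 50 nM for 12 h. Fixed in 4% paraformaldehyde (10 min), permeabilized with 0.1% Triton X-100 (10 min) and blocked in 1% BSA (30 min). Anti-AR primary 1 h, fluorescent secondary 1 h, nuclei stained with DAPI 1 µg/mL for 10 min, then imaged by fluorescence microscopy.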
# [5] = molecular target: T1, α-crystallin (chaperone function domain of HSP27) (Bos taurus, UniProt P02470+P02510); experiment: HSP27 chaperone activity assay; type: biochemical; details: for inhibition of in vitro chaperone function of HSP27: 10 μM (Figure 3), α-crystallin present; for interference with DTT-induced insulin aggregation: without chaperone protein, 10 μM or below
# T1 sequence (P02470 1-173): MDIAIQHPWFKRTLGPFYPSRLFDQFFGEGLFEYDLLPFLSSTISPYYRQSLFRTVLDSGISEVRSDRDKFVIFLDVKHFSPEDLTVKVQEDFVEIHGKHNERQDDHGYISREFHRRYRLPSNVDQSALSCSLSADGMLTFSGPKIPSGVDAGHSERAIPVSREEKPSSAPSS
# T1 sequence (P02510 1-175): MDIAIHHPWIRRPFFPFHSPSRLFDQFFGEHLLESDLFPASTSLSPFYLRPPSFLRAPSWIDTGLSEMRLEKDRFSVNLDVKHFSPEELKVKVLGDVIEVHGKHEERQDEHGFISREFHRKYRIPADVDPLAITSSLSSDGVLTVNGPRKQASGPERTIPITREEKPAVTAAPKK
# Outline: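 Chaperone assay: insulin (from 1 mg/mL stock) with α-crystallin, the HSP27 chaperone domain (from 5 mg/mL stock), and test compound in PBS. Preincubated 5 min at 37 °C, then aggregation started with DTT (from 1 M stock). A400 read every 3 min for up to 2 h. Controls were insulin with or without α-crystallin in 0.1% DMSO. Three independent experiments, each in triplicate; mean curves.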
# [6] = system: AR in U87 cells; experiment: AR immunofluorescence assay in U87 cells; type: cell-based, human; details: 50 nM, 12 h, compared to the control
# Outline: as §2
# [7] = Maximum-tolerated dose; type: in vivo; details: 100 mg/kg per day IP for 10 days; for body weight growth rate / hematology, profile of the blood / tissue staining (H&E) of kidney, spleen, lung, liver, and heart: vs control group
# Outline: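 Twelve C57BL/6 mice randomised into three groups (vehicle DMSO, or test compound in PBS), dosed IP daily and euthanised after 10 days. Body weight recorded daily. Nonfasted cardiac blood drawn immediately after euthanasia for automated haematology analysis. Heart, liver, spleen, lung and kidney rinsed in PBS, formalin-fixed, ethanol-dehydrated, xylene-cleared, paraffin-embedded and H&E-stained.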
# [8] = system: AR protein level in U87 cells; experiment: AR downregulation in U87 cells by Western blotting; type: cell-based, human; details: 25, 50, and 100 nM
# Outline: as §1
# [9] = system: AR-overexpressed GBM cell lines U87 and T98G; type: cell-based, human; details: summary of Table 1
# Outline: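 MTT assay in T98G and U87 cells kept in RPMI1640 or DMEM with 10% FBS and penicillin/streptomycin at 37 °C, 5% CO2. MTT 1 mg/mL for 2 h at 37 °C, formazan dissolved in DMSO, A570 read. Eight replicates; IC50 by nonlinear regression.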
# [10] = cited from earlier work
SMILES,AR downregulation activity at 50 nM [1],AR downregulation activity at 100 nM [1],AR protein level [1],nude mice body weight [2],tumor size [2],tumor weight [2],AR protein level in tumors [2],mutated AR (AR-V7) level [3],fluorescence intensities of AR [4],inhibition of in vitro chaperone function of HSP27 [5],interference with DTT-induced insulin aggregation [5],fluorescence intensities of AR [6],"condition observation (signs of toxicity such as dehydration, acute pain, or distress) [7]",body weight growth rate [7],"hematology, profile of the blood [7]","tissue staining (H&E) of kidney, spleen, lung, liver, and heart [7]",AR protein level [8],also measured
"COc1ccc(OC)c(COc2cc(NC(=O)c3ccc4c(c3)OCO4)ccc2NS(C)(=O)=O)c1 [Compound 4, N-(3-((2,5-Dimethoxybenzyl)oxy)-4-(methylsulfonamido)phenyl)benzo[d][1,3]dioxole-5-carboxamide]",potent AR downregulation activity,significant AR downregulation activity,significantly downregulate,not affected,significantly decreased,significantly decrease,significantly decreased,downregulate,decreased,significantly inhibit,do not interfere,decreased,do not show any sign of toxicity,no growth rate difference,no change,no substantial histological abnormalities,significantly downregulate,inhibition at 10 µM ([5]; read-out: inhibition of the chaperone function): > 50%
"COc1ccc(OC)c(COc2cc(NC(=O)c3ccc4ccccc4c3)ccc2NS(C)(=O)=O)c1 [Compound 26, N-(3-((2,5-Dimethoxybenzyl)oxy)-4-(methylsulfonamido)phenyl)-2-naphthamide]",potent AR downregulation activity,significant AR downregulation activity,significantly downregulate,not affected,significantly decreased,significantly decrease,significantly decreased,downregulate,decreased,significantly inhibit,do not interfere,decreased,do not show any sign of toxicity,no growth rate difference,no change,no substantial histological abnormalities,significantly downregulate,–
"COc1ccc(OC)c(COc2cc(NC(=O)CCCC(=O)Nc3ccc(NS(C)(=O)=O)c(OCc4cc(OC)ccc4OC)c3)ccc2NS(C)(=O)=O)c1 [Compound 37, N1,N5-Bis(3-((2,5-dimethoxybenzyl)oxy)-4-(methylsulfonamido)phenyl)glutaramide]",–,significant AR downregulation activity,–,–,–,–,–,–,–,–,–,–,–,–,–,–,–,activity in GBM cell growth inhibition (SAR wording) [9]: poor activity
"COc1ccc(C(=O)Nc2ccc(NS(C)(=O)=O)c(OCc3cc(OC)ccc3OC)c2)cc1 [Compound I, N-(3-((2,5-dimethoxybenzyl)oxy)-4-(methylsulfonamido)phenyl)-4-methoxybenzamide]",–,–,–,–,–,–,–,–,–,–,–,–,–,–,–,–,–,AUC in brain tissue as share of the AUC in plasma [10]: about 2%; half-life [10]: about 1.5 h
